Reference: ChEMBL document CHEMBL1148432, “PDE2 inhibition by the PI3 kinase inhibitor LY294002 and analogues” (Bioorg Med Chem Lett, 2004)

What follows are molecules tested against Phosphodiesterase 3 (Homo sapiens, UniProt Q14432+Q13370) (assay: Inhibition of human platelet phosphodiesterase 3).
Outline: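 PDE3 was separated from PDE2 in human platelet lysate by anion-exchange chromatography. It was assayed under conditions optimal for that isozyme, with the AMP product quantified by reverse-phase HPLC.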

Row | IC50 [µM] | SMILES
1 | 100 | O=c1cc(N2CCOCC2)oc2c(-c3ccccc3)cccc12 [LY-294002]

These molecules were tested against T1, cGMP-dependent 3',5'-cyclic phosphodiesterase (Homo sapiens, UniProt O00408) (assay: Inhibitory activity against human platelet phosphodiesterase 2 at 50 uM expressed as percent basal value).
T1 sequence (O00408 whole entry): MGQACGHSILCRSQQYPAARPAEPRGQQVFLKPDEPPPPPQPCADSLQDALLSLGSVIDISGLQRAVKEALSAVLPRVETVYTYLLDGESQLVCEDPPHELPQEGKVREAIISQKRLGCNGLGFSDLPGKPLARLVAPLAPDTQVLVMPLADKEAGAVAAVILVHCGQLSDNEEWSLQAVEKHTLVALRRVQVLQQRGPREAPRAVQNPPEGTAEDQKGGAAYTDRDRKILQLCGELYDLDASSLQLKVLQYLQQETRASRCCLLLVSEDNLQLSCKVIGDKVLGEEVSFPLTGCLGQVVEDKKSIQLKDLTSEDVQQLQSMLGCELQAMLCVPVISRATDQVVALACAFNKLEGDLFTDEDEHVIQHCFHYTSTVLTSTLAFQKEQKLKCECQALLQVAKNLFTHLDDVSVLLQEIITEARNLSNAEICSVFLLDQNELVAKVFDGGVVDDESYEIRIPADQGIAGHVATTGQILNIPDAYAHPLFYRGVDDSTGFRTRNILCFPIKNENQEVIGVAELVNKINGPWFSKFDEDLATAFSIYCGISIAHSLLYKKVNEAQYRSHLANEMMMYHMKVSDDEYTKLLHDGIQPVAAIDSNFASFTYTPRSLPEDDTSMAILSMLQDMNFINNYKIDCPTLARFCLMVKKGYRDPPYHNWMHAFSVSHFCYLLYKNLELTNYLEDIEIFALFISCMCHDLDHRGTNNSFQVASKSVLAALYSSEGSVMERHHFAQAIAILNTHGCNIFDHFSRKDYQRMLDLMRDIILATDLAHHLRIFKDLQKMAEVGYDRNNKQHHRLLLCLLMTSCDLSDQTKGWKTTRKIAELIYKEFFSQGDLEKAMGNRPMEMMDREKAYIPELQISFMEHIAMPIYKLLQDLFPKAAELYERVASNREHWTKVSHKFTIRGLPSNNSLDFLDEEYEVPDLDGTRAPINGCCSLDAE
Outline: (§1)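 PDE2 was purified from human platelet lysate by anion-exchange chromatography. The enzyme was premixed in HEPES buffer with cGMP and inhibitor or DMSO for 90 s at 37 °C, then started with cAMP substrate. The reaction was stopped after 5 min by heating at 100 °C for 3 min. AMP was measured by reverse-phase HPLC at 254 nm against standards and expressed as % of DMSO control (mean ± SE, n ≥ 3).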

Row | SMILES | Remaining activity (% of control) [%]
2 | O=c1cc(N2CCOCC2)oc2cc(C#Cc3ccccc3)ccc12 | 92
3 | Cc1cc(-c2ccccc2)c2oc(N3CCOCC3)cc(=O)c2c1 | 60
4 | O=c1cc(N2CCOCC2)oc2c(-c3ccc(F)cc3)cccc12 | 43
5 | O=c1cc(N2CCOCC2)oc2cc(OCc3ccccc3)ccc12 | 12
6 | COc1cc(-c2cccc(Cl)c2)c2oc(N3CCOCC3)cc(=O)c2c1 | 87
7 | Cc1c(OCc2ccccc2)ccc2c(=O)cc(N3CCOCC3)oc12 | 38
8 | O=c1cc(N2CCOCC2)oc2c(-c3ccccc3)cccc12 [LY-294002] | 54
9 | COc1ccc2oc(N3CCOCC3)cc(=O)c2c1 | 38
10 | Cc1c(C#Cc2ccccc2)ccc2c(=O)cc(N3CCOCC3)oc12 | 44
11 | COc1cc(-c2ccc(Cl)cc2)c2oc(N3CCOCC3)cc(=O)c2c1 | 67
12 | O=c1cc(N2CCOCC2)oc2c(OCc3ccccc3)cccc12 | 40
13 | O=c1cc(N2CCOCC2)oc2cc(-c3ccccc3)ccc12 | 9
14 | O=c1cc(N2CCOCC2)oc2c(-c3ccccc3)cc(O)cc12 | 69
15 | O=c1cc(N2CCOCC2)oc2c(O)cccc12 | 19
16 | Cc1ccccc1-c1cccc2c(=O)cc(N3CCOCC3)oc12 | 47

Next, values leading:

Row | Remaining activity (% of control) [%] | SMILES
17 | 20 | COc1cccc2c(=O)cc(N3CCOCC3)oc12
18 | 75 | COc1cc(-c2ccccc2)c2oc(N3CCOCC3)cc(=O)c2c1
19 | 35 | O=c1cc(N2CCOCC2)oc2c(OCc3cccnc3)cccc12
20 | 43 | O=c1cc(N2CCOCC2)oc2c(-c3ccccc3C(F)(F)F)cccc12
21 | 62 | O=c1cc(N2CCOCC2)oc2c(-c3ccccc3Cl)cccc12
22 | 47 | COc1ccccc1-c1cccc2c(=O)cc(N3CCOCC3)oc12
23 | 35 | Cc1c(OCc2cccnc2)ccc2c(=O)cc(N3CCOCC3)oc12
24 | 43 | O=c1cc(N2CCOCC2)oc2c(CCc3ccccc3)cccc12
25 | 22 | O=c1cc(N2CCOCC2)oc2cc(OCc3cccnc3)ccc12
26 | 93 | O=c1cc(N2CCOCC2)oc2c(C#Cc3ccccc3)cccc12
27 | 75 | O=c1cc(N2CCOCC2)oc2c(-c3ccc(Oc4ccccc4)cc3)cccc12
28 | 31 | Cc1c(-c2ccccc2)ccc2c(=O)cc(N3CCOCC3)oc12
29 | 47 | CCc1cc(-c2ccccc2)c2oc(N3CCOCC3)cc(=O)c2c1
30 | 78 | COc1cc(-c2ccccc2Cl)c2oc(N3CCOCC3)cc(=O)c2c1

The molecules below were run against T1, cGMP-dependent 3',5'-cyclic phosphodiesterase (assay: Inhibition of human platelet phosphodiesterase 2).
Outline: as §1

Row | IC50 [µM] | SMILES
31 | 9 | COc1cc(-c2cccc(Cl)c2)c2oc(N3CCOCC3)cc(=O)c2c1
32 | 5 | CCCCCC[C@@H]([C@@H](C)O)n1cnc2c(N)ncnc21 [EHNA]
33 | 40 | O=c1cc(N2CCOCC2)oc2c(-c3ccccc3)cccc12 [LY-294002]
34 | 6 | O=c1cc(N2CCOCC2)oc2c(C#Cc3ccccc3)cccc12
